The target in this experiment is T1, Steryl-sulfatase (Homo sapiens, UniProt P08842).
T1 sequence (P08842 whole entry): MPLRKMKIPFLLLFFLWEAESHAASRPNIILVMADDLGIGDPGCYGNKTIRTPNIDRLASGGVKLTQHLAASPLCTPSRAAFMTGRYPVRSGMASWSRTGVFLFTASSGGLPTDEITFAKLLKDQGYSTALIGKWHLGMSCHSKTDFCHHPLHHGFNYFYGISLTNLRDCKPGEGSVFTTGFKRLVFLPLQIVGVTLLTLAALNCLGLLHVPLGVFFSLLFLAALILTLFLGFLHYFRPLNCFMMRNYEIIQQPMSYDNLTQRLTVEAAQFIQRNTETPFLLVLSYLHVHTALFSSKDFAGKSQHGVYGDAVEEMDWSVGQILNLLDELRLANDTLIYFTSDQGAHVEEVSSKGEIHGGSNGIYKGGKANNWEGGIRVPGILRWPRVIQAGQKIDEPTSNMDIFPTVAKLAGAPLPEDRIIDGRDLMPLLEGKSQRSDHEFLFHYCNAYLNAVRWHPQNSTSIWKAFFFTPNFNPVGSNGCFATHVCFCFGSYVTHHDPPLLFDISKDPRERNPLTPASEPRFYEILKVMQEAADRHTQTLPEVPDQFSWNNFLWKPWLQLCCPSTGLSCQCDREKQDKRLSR
Kind of experiment: Compound was evaluated for its inhibitory activity against estrone sulfatase enzyme. In outline:
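They are added to tubes holding [3H]estrone sulfate (300,000 dpm) and inhibitor, which was dried from ethanol under nitrogen. Incubation runs 20 min at 37 °C and is quenched with toluene. Radioactivity in the toluene extract is counted. Triplicates are run alongside no-inhibitor controls and boiled-microsome blanks.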

Each structure is given as a SMILES string.

As for `COC(=O)c1ccc(-c2ccc(OS(N)(=O)=O)cc2)cc1`, half-maximal inhibition (IC50) required 5.2 µM.
The same measure for `CCCOC(=O)c1ccc(-c2ccc(OS(N)(=O)=O)cc2)cc1`: 3.5 µM.
As for `CCCCOC(=O)c1ccc(-c2ccc(OS(N)(=O)=O)cc2)cc1`, the figure is 5.8 µM; as for `CCOC(=O)c1ccc(-c2ccc(OS(N)(=O)=O)cc2)cc1`, 4.2 µM; as for `N#Cc1ccc(-c2ccc(OS(N)(=O)=O)cc2)cc1`, 6.7 µM.
Regarding `Cc1cc(=O)oc2cc(OS(N)(=O)=O)ccc12` [4-methyl-2-oxo-2H-chromen-7-yl sulfamate], the IC50 stood at 10 µM. The IC50 values of the last two molecules are within 1.5-fold of each other.
`NS(=O)(=O)Oc1ccc(-c2ccccc2)cc1` [Sulfamic acid biphenyl-4-yl ester]: the midpoint of inhibition, the IC50, lay at 76.1 µM.

The IC50 is the concentration at which inhibition is half-maximal.

Source of the values: BindingDB's records for doi:10.1016/s0960-894x(02)00170-1 (Kingston University, 2002).
